{
  "source": "ChEMBL document CHEMBL1142170",
  "about": "“Mechanism of activation of beta-D-2'-deoxy-2'-fluoro-2'-c-methylcytidine and inhibition of hepatitis C virus NS5B RNA polymerase” (Antimicrob Agents Chemother, 2007)",
  "type_in_all_cases": "cell-based",
  "key": {"[1]": {"substrate": "O=c1ccn([C@@H]2O[C@H](CO)[C@@H](O)[C@H]2O)c(=O)[nH]1", "experiment": "Ratio of Kcat to Km for UCK1 activity expressed in Huh7 cells", "details": "Homo sapiens; Huh-7", "summary_of_the_method": "(§1)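 His-tagged human UCK-1 cloned from Huh-7 cells, assayed at 25°C by pyruvate kinase/lactate dehydrogenase coupling, NADH oxidation at 340 nm. Buffer 64 mM Tris-HCl pH 7.5, 1 mM ATP, Mg2+, phosphoenolpyruvate. Enzyme 41 nM, or 410 nM for 2′-C-methyl cytidines. Substrate concentration varied. Steady-state parameters reported as mean ± SD.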"}, "[2]": {"substrate": "O=c1ccn([C@@H]2O[C@H](CO)[C@@H](O)[C@H]2O)c(=O)[nH]1", "experiment": "Activity of human UCK1 expressed in Huh7 cells assessed as phosphorylation by coupled enzyme assay", "details": "Huh-7", "summary_of_the_method": "as §1"}, "[3]": {"substrate": "C[C@@]1(F)[C@H](O)[C@@H](COP(=O)(O)O)O[C@H]1n1ccc(N)nc1=O", "experiment": "(§2) Ratio of Kcat to Km for YMPK activity expressed in Huh7 cells", "details": "Homo sapiens; Huh-7", "summary_of_the_method": "(§3)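 Human YMPK cloned from Huh-7 cells, 37°C, coupled pyruvate kinase/lactate dehydrogenase assay following NADH at 340 nm. Tris-HCl pH 7.5, 1 mM ATP, MgCl2. Enzyme 80 nM with natural monophosphates, 200 nM with the analog monophosphate. Monophosphate substrate concentration varied, steady-state parameters as mean ± SD.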"}, "[4]": {"substrate": "Nc1ccn([C@@H]2O[C@H](COP(=O)(O)O)[C@@H](O)[C@H]2O)c(=O)n1", "experiment": "as §2", "details": "Homo sapiens; Huh-7", "summary_of_the_method": "as §3"}, "[5]": {"substrate": "Nc1ccn([C@H]2C[C@H](O)[C@@H](COP(=O)(O)O)O2)c(=O)n1", "experiment": "as §2", "details": "Homo sapiens; Huh-7", "summary_of_the_method": "as §3"}, "[6]": {"substrate": "O=c1ccn([C@@H]2O[C@H](COP(=O)(O)O)[C@@H](O)[C@H]2O)c(=O)[nH]1", "experiment": "as §2", "details": "Homo sapiens; Huh-7", "summary_of_the_method": "as §3"}, "[7]": {"substrate": "C[C@@]1(F)[C@H](O)[C@@H](COP(=O)(O)O)O[C@H]1n1ccc(N)nc1=O", "experiment": "(§4) Activity of human YMPK expressed in Huh7 cells assessed as phosphorylation by coupled enzyme assay", "details": "Huh-7", "summary_of_the_method": "as §3"}, "[8]": {"substrate": "Nc1ccn([C@@H]2O[C@H](COP(=O)(O)O)[C@@H](O)[C@H]2O)c(=O)n1", "experiment": "as §4", "details": "Huh-7", "summary_of_the_method": "as §3"}, "[9]": {"substrate": "Nc1ccn([C@H]2C[C@H](O)[C@@H](COP(=O)(O)O)O2)c(=O)n1", "experiment": "as §4", "details": "Huh-7", "summary_of_the_method": "as §3"}, "[10]": {"substrate": "O=c1ccn([C@@H]2O[C@H](COP(=O)(O)O)[C@@H](O)[C@H]2O)c(=O)[nH]1", "experiment": "as §4", "details": "Huh-7", "summary_of_the_method": "as §3"}},
  "data": [
    {"protein": "Uridine-cytidine kinase 1 (Homo sapiens), Q9HA47 (protein) MASAGGEDCESPAPEADRPHQRPFLIGVSGGTASGKSTVCEKIMELLGQNEVEQRQRKVVILSQDRFYKVLTAEQKAKALKGQYNFDHPDAFDNDLMHRTLKNIVEGKTVEVPTYDFVTHSRLPETTVVYPADVVLFEGILVFYSQEIRDMFHLRLFVDTDSDVRLSRRVLRDVRRGRDLEQILTQYTTFVKPAFEEFCLPTKKYADVIIPRGVDNMVAINLIVQHIQDILNGDICKWHRGGSNGRSYKRTFSEPGDHPGMLTSGKRSHLESSSRPH", "values": [
      {"measurement": "kcat/Km", "setting": "[1]", "value": 1300, "unit": "M⁻¹ s⁻¹"},
      {"measurement": "Km", "setting": "[2]", "value": 407, "unit": "µM"},
      {"measurement": "kcat", "setting": "[2]", "value": 0.51, "unit": "s⁻¹"}
    ]},
    {"protein": "UMP-CMP kinase (Homo sapiens), P30085 (protein) MKPLVVFVLGGPGAGKGTQCARIVEKYGYTHLSAGELLRDERKNPDSQYGELIEKYIKEGKIVPVEITISLLKREMDQTMAANAQKNKFLIDGFPRNQDNLQGWNKTMDGKADVSFVLFFDCNNEICIERCLERGKSSGRSDDNRESLEKRIQTYLQSTKPIIDLYEEMGKVKKIDASKSVDEVFDEVVQIFDKEG", "values": [
      {"measurement": "kcat/Km", "setting": "[3]", "value": 12000, "unit": "M⁻¹ s⁻¹"},
      {"measurement": "kcat/Km", "setting": "[4]", "value": 540000, "unit": "M⁻¹ s⁻¹"},
      {"measurement": "kcat/Km", "setting": "[5]", "value": 36000, "unit": "M⁻¹ s⁻¹"},
      {"measurement": "kcat/Km", "setting": "[6]", "value": 540000, "unit": "M⁻¹ s⁻¹"},
      {"measurement": "kcat", "setting": "[7]", "value": 3.3, "unit": "s⁻¹"},
      {"measurement": "Km", "setting": "[8]", "value": 56, "unit": "µM"},
      {"measurement": "kcat", "setting": "[8]", "value": 30, "unit": "s⁻¹"},
      {"measurement": "Km", "setting": "[9]", "value": 837, "unit": "µM"},
      {"measurement": "kcat", "setting": "[9]", "value": 30, "unit": "s⁻¹"},
      {"measurement": "Km", "setting": "[10]", "value": 151, "unit": "µM"},
      {"measurement": "kcat", "setting": "[10]", "value": 81, "unit": "s⁻¹"}
    ]}
  ]
}
